Measurements taken from paper PMC3174326 (Journal of medicinal chemistry, 2011).
Where a SMILES comes first, the peptide text is derived from it. The star is where a group is joined. X1 = O=C(NCCCN*)c1ccc(-c2n[nH]c3ccccc23)cc1

B1: 10 (Ac-RPTTLNL-OH) (peptide)
peptide: Ac-RPTTLNL-OH

How the values were obtained:
JNK1 = JNK1 (Homo sapiens, UniProt P45983); assay type: biochemical; conditions: for IC50: read-out: Kinase Inhibition IC50, JNK1 phosphorylation of ATF2, TR-FRET
NONcNZO10/LtJ mice = experiment: Glucose tolerance test in type 2 diabetes mouse model; assay type: in vivo; conditions: 25 mg/kg i.p. daily, 26-week-old NONcNZO10/LtJ mice, 2 g/kg D-glucose i.p.
Summary of the method: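 Male 26-week-old NONcNZO10/LtJ mice, glucose intolerant, received test compound daily by i.p. injection alongside vehicle-treated controls. After a 16 h fast, mice were given D-glucose i.p. Blood was sampled at set time points and glucose read with a hand-held meter. Treated and vehicle groups were compared by two-way ANOVA using all measurements.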

GST-JNK1 = GST-JNK1 (UniProt P45983 1-427); experiment: DELFIA
Chain of GST-JNK1 (P45983 whole entry): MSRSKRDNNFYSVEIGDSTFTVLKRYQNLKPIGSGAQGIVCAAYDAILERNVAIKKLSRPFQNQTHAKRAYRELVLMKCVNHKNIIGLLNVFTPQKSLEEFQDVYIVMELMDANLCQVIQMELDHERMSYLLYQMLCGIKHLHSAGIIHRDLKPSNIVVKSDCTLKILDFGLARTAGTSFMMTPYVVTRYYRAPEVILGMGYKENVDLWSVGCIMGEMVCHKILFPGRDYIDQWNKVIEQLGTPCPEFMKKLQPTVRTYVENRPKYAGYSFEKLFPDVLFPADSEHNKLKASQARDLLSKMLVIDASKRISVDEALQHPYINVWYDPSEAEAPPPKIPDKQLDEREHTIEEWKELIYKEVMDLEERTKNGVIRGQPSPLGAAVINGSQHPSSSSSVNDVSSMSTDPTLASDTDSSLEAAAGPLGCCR

Chain of JNK1 (P45983 whole entry): as above

| Molecule | improvement of kinase inhibition properties compared with 20 (JNK1; 9 versus 20, Figure 1e) | IC50 (JNK1) | glucose tolerance / restoring normoglycemia (NONcNZO10/LtJ mice) | IC50 (GST-JNK1) |
| --- | --- | --- | --- | --- |
| CC(C)CC(NC(=O)C(CC(N)=O)NC(=O)C(CC(C)C)NC(=O)C(NC(=O)C(NC(=O)C1CCCN1C(=O)C(N)CCCNC(=N)N)C(C)O)C(C)O)C(=O)NCC(=O)NCC(=O)NCCCNC(=O)c1ccc(-c2n[nH]c3ccccc23)cc1 (centres unmarked) [compound 9] (H-RPTTLNLGG-X1; configuration not given here) | over 100 fold | 0.0007 µM | – | – |
| Ac-tdqsrpvqpflnlttprrprpprrrqrrkkrg-OH (Ac-TDQSRPVQPFLNLTTPRRPRPPRRRQRRKKRG-OH; also: lowercase letters in name, meaning not given here) [compound 11] | – | > 50 µM | observed shortcoming | – |
| B1 | – | – | – | 4.5 µM |
